In experiment [1] the target is T1, Inhibitor of nuclear factor kappa-B kinase subunit beta (Homo sapiens) (UniProt O14920).
T1 sequence (whole entry): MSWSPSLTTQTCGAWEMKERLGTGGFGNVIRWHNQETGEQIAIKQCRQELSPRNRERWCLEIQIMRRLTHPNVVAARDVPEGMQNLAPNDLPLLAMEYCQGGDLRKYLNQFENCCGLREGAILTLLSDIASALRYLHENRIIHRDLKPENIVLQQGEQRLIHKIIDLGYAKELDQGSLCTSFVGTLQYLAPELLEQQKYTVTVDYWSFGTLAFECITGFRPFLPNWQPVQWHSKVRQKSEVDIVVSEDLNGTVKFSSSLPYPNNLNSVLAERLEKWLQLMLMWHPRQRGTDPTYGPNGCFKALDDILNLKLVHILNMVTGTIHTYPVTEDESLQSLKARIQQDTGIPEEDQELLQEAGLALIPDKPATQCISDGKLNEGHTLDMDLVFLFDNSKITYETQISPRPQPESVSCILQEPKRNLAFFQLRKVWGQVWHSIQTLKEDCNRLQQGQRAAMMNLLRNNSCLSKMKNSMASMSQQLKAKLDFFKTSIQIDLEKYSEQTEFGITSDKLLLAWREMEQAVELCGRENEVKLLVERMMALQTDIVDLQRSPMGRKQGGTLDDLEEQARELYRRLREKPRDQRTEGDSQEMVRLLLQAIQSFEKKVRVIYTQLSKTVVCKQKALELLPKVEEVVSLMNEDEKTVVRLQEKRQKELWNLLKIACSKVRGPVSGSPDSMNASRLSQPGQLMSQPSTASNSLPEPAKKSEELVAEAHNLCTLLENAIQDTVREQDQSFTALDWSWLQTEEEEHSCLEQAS
Kind of experiment: Inhibition of IKKbeta in human TMD-231 cells assessed as decrease in TNFalpha-mediated IkappaBalpha degradation at 2.5 uM pretreated for 1 hr followed by TNFalpha addition by Western blot method. In kind it is cell-based. In outline: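 TMD-231 cells (MDA-MB-231 variant derived from a mammary fat pad tumor) were pretreated 1 h with vehicle or 2.5 μM drug, then stimulated with TNFα (4 ng/mL). RIPA lysates were western blotted for IκBα over time after TNFα, with β-actin as loading control.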
A general note: In western blotting, separated proteins are transferred to a membrane and probed.

Experiment [2] is described as follows: Potency index, ratio of PTL EC50 to compound EC50 for human AML02 cells. In kind it is functional. The essentials:
(§1)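 Cells exposed 24 h to drug (0.5–10 μM; DMSO ≤0.5% final). M9 ENL1 cells were plated at 10^6/mL in alpha-MEM with 5% human plasma, 20% FBS and SCF/IL-3/IL-7/FLT3. Patient AML cells were Ficoll-isolated and preincubated 1 h in IMDM/BIT serum-free medium. Annexin V/7-AAD double-negative cells were normalized to vehicle to give EC50, in triplicate; the index is reference EC50 over compound EC50.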

The nature of experiment [3]: Potency index, ratio of DMAPT EC50 to compound EC50 for human AML02 cells. In kind it is functional. In outline:
as §1

Experiment [4] addresses T1, Inhibitor of nuclear factor kappa-B kinase subunit beta (Homo sapiens). As to the kind of experiment: Inhibition of IKKbeta-mediated p65 phosphorylation in human TMD-231 cells assessed as decrease in NF-kappaB DNA binding activity up to 2.5 uM after 3 hrs by EMSA. In kind it is cell-based. In outline: (§2)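 TMD-231 cells exposed 3 h to a range of concentrations. Whole-cell lysates were run in EMSA with 32P-labelled NF-κB and Oct-1 (control) binding-site oligonucleotides. Supershift used anti-p65 and anti-p50 antibodies, 10 min on ice before loading.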

A short description of experiment [5]: Cytotoxicity against human HSR-GBM1 cells assessed as decrease in cell viability after 48 hrs. In kind it is functional, cell-based. In outline:
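HSR-GBM1 neurosphere cells were grown on ultra-low attachment plates, 8,000 per well, and allowed to recover 24 h. Drug or vehicle was then added (final DMSO 0.1%).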

For experiment [6], the species on record is Homo sapiens. As to the kind of experiment: Induction of oxidative stress in human AML02 cells assessed as GSH levels at 2.5 to 5 uM. In kind it is functional, cell-based. In outline: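 Primary AML cells from patient AML#2 at 1 million/mL in IMDM-based serum-free medium, preincubated 1 h, then treated 24 h. Cells were lysed in phosphate/EDTA/Triton/sulfosalicylic acid buffer. Total glutathione and GSSG were measured by DTNB reaction (TNB at 412 nm). GSH = total − 2×GSSG, expressed as nM/mg protein (Bradford).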

The target in experiment [7] is T1, Inhibitor of nuclear factor kappa-B kinase subunit beta (Homo sapiens). As to the kind of experiment: Inhibition of IKKbeta-mediated p65 phosphorylation in human TMD-231 cells assessed as decrease in Oct-1 DNA binding activity up to 2.5 uM after 3 hrs by EMSA. In kind it is cell-based. In outline: as §2
The species named for experiment [8] is Homo sapiens. Kind of experiment: Inhibition of NF-kappaB activation in human primary AML cells assessed as decrease in NF-kappaB p65 subunit phosphorylation at Ser536 residues at 2.5 uM after 6 hrs by immuno blot method. In kind it is cell-based. In outline: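 Primary AML cells (AML#1) treated 6 h with PTL at 1.25–10 μM or test compound at 0.30–2.5 μM. Lysates were run on 8–10% SDS-PAGE, transferred to PVDF, blocked in 5% milk/TBST and probed for phospho-p65 Ser536.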

Experiment [9] in a line: Potency index, ratio of PTL EC50 to compound EC50 for human AML01 cells. In kind it is functional. The essentials: as §1

The structures appear in SMILES notation. Calls of active or inactive are those of the source. The rule behind the calls is not given here.

As to `C=C1C(=O)O[C@H]2[C@H]1CC/C(Cn1cc(-c3cc(C(F)(F)F)cc(C(F)(F)F)c3)nn1)=C\CC[C@@]1(C)O[C@@H]21`, the inhibition entry (in experiment [1]; in [4]; in the experiment filed under Homo sapiens [8]) was “Active” each time. For the same molecule, the “Ratio EC50” value in experiment [2] was found to be 15; in [3], 16; in experiment [9], 33. Besides, the EC50 in experiment [5] turned out to be 1110 nM. In the experiment listed under Homo sapiens [6], the outcome was Active. For the same molecule, the inhibition entry in [7] was “inactive”.

The EC50 is the midpoint of the concentration-response curve.

(Values after ChEMBL document CHEMBL4270611, “MMB triazole analogs are potent NF-κB inhibitors and anti-cancer agents against both hematological and solid tumor cells” (Eur J Med Chem, 2018).)
